Reference: ChEMBL document CHEMBL4033712, “Synthesis and biological evaluation of new C-12(α/β)-(N-) sulfamoyl-phenylamino-14-deoxy-andrographolide derivatives as potent anti-cancer agents” (Bioorg Med Chem Lett, 2017)

Columns and labels:
Type in all cases: functional
MDA-MB-231 = assay: Growth inhibition of human MDA-MB-231 cells incubated for 48 hrs by sulforhodamine B assay; conditions: MDA-MB-231, 48 h
Method in brief: (§1)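 NCI-60 five-dose screen at 0.01, 0.1, 1, 10 and 100 µM, 48 h incubation, sulforhodamine B end point. GI50 (50% decrease in net growth), TGI (total growth inhibition) and LC50 (net 50% loss of initial cells) taken from log concentration versus % growth inhibition curves.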

TK-10 = assay: Growth inhibition of human TK10 cells incubated for 48 hrs by sulforhodamine B assay; conditions: TK-10, 48 h
Method in brief: (§2)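 NCI 60 human tumour cell line panel, five-dose study at 0.01, 0.1, 1, 10 and 100 µM, 48 h incubation. Sulforhodamine B protein-binding dye end point. GI50 (50% decrease in net cell growth), TGI (total growth inhibition) and LC50 (net 50% loss of initial cells) read from log concentration versus % growth inhibition curves.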

A498 = assay: Growth inhibition of human A498 cells incubated for 48 hrs by sulforhodamine B assay; conditions: A498, 48 h; method in brief: as §1
OVCAR-5 = assay: Growth inhibition of human OVCAR5 cells incubated for 48 hrs by sulforhodamine B assay; conditions: OVCAR-5, 48 h; method in brief: as §1
SF-539 = assay: Growth inhibition of human SF539 cells incubated for 48 hrs by sulforhodamine B assay; conditions: SF-539, 48 h; method in brief: as §2
HT-29 = assay: Growth inhibition of human HT-29 cells incubated for 48 hrs by sulforhodamine B assay; conditions: HT-29, 48 h; method in brief: as §1
MDA-MB-468 = assay: Growth inhibition of human MDA-MB-468 cells incubated for 48 hrs by sulforhodamine B assay; conditions: MDA-MB-468, 48 h; method in brief: as §1
DU-145 = assay: Growth inhibition of human DU145 cells incubated for 48 hrs by sulforhodamine B assay; conditions: DU-145, 48 h; method in brief: as §1
HL-60(TB) = assay: Growth inhibition of human HL-60(TB) cells incubated for 48 hrs by sulforhodamine B assay; conditions: HL-60, 48 h
Method in brief: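 NCI-60 five-dose screen at 0.01, 0.1, 1, 10 and 100 µM for 48 h, sulforhodamine B read-out. GI50 taken from log concentration versus % growth inhibition curves as the concentration giving 50% decrease in net cell growth.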

NCI-H322M = assay: Growth inhibition of human NCI-H322M cells incubated for 48 hrs by sulforhodamine B assay; method in brief: as §1
SNB-19 = assay: Growth inhibition of human SNB19 cells incubated for 48 hrs by sulforhodamine B assay; conditions: SNB-19, 48 h; method in brief: as §2
NCI/ADR-RES = assay: Growth inhibition of human NCI/ADR-RES cells incubated for 48 hrs by sulforhodamine B assay; method in brief: as §1
SW-620 = assay: Growth inhibition of human SW620 cells incubated for 48 hrs by sulforhodamine B assay; conditions: SW-620, 48 h; method in brief: as §2
ACHN = assay: Growth inhibition of human ACHN cells incubated for 48 hrs by sulforhodamine B assay; method in brief: as §1
K562 = assay: Growth inhibition of human K562 cells incubated for 48 hrs by sulforhodamine B assay; conditions: K562, 48 h; method in brief: as §1
LOX IMVI = assay: Growth inhibition of human LOXIMVI cells incubated for 48 hrs by sulforhodamine B assay; method in brief: as §1
KM12 = assay: Growth inhibition of human KM12 cells incubated for 48 hrs by sulforhodamine B assay; conditions: KM12, 48 h; method in brief: as §1
SF-268 = assay: Growth inhibition of human SF268 cells incubated for 48 hrs by sulforhodamine B assay; conditions: SF-268, 48 h; method in brief: as §2
A549 = assay: Growth inhibition of human A549/ATCC cells incubated for 48 hrs by sulforhodamine B assay; conditions: A549, 48 h; method in brief: as §1
786-0 = assay: Growth inhibition of human 786-0 cells incubated for 48 hrs by sulforhodamine B assay; conditions: 786-0, 48 h; method in brief: as §1
COLO 205 = assay: Growth inhibition of human COLO205 cells incubated for 48 hrs by sulforhodamine B assay; conditions: COLO 205, 48 h; method in brief: as §1
IGROV-1 = assay: Growth inhibition of human IGROV1 cells incubated for 48 hrs by sulforhodamine B assay; conditions: IGROV-1, 48 h; method in brief: as §1
HCC 2998 = assay: Growth inhibition of human HCC2998 cells incubated for 48 hrs by sulforhodamine B assay; conditions: HCC 2998, 48 h; method in brief: as §1
SK-MEL-2 = assay: Growth inhibition of human SK-MEL-2 cells incubated for 48 hrs by sulforhodamine B assay; conditions: SK-MEL-2, 48 h; method in brief: as §2
CCRF-CEM = assay: Growth inhibition of human CCRF-CEM cells incubated for 48 hrs by sulforhodamine B assay; method in brief: as §1
SN12C = assay: Growth inhibition of human SN12C cells incubated for 48 hrs by sulforhodamine B assay; method in brief: as §2
HCT-116 = assay: Growth inhibition of human HCT116 cells incubated for 48 hrs by sulforhodamine B assay; conditions: HCT-116, 48 h; method in brief: as §1
SK-MEL-28 = assay: Growth inhibition of human SK-MEL-28 cells incubated for 48 hrs by sulforhodamine B assay; conditions: SK-MEL-28, 48 h; method in brief: as §2
[1] = read-out: LC50 (the source's name)

Question: Which results are given for `C=C1CC[C@@H]2[C@](C)(COC(C)=O)[C@H](OC(C)=O)CC[C@@]2(C)[C@H]1CC(Nc1ccc(S(=O)(=O)Nc2cc(C)on2)cc1)C1=CCOC1=O` (some centres undefined)?
Answer: GI50 (MDA-MB-231): 2.22 µM; LC50 (concentration giving net 50% loss of initial cells) (MDA-MB-231): 17.1 µM; TGI (MDA-MB-231): 5.11 µM; GI50 (TK-10): 3.04 µM; TGI (TK-10): 7.11 µM; CC50 (TK-10; [1]): 23.8 µM; GI50 (A498): 7.69 µM; LC50 (concentration giving net 50% loss of initial cells) (A498): 45 µM; TGI (A498): 20.3 µM; GI50 (OVCAR-5): 2.16 µM; LC50 (concentration causing net 50% loss of initial cells) (OVCAR-5): 7.61 µM; TGI (OVCAR-5): 4.05 µM; GI50 (SF-539): 1.59 µM; TGI (SF-539): 3.06 µM; CC50 (SF-539; [1]): 5.89 µM; GI50 (HT-29): 1.58 µM; TGI (HT-29): 3.09 µM; CC50 (HT-29; [1]): 6.04 µM; GI50 (MDA-MB-468): 1.49 µM; TGI (MDA-MB-468): 3.29 µM; CC50 (MDA-MB-468; [1]): 7.27 µM; GI50 (DU-145): 2.43 µM; TGI (DU-145): 6.53 µM; CC50 (DU-145; [1]): 23 µM; GI50 (HL-60(TB)): 1.39 µM; TGI (HL-60(TB)): 3.69 µM; CC50 (HL-60(TB); [1]): 9.82 µM; GI50 (NCI-H322M): 4.68 µM; TGI (NCI-H322M): 16.1 µM; CC50 (NCI-H322M; [1]): 44.6 µM; GI50 (SNB-19): 3.12 µM; TGI (SNB-19): 12.2 µM; CC50 (SNB-19; [1]): 46.4 µM; GI50 (NCI/ADR-RES): 2.41 µM; LC50 (concentration giving net 50% loss of initial cells) (NCI/ADR-RES): > 100 µM; TGI (NCI/ADR-RES): 12 µM; GI50 (SW-620): 1.32 µM; TGI (SW-620): 2.91 µM; CC50 (SW-620; [1]): 6.44 µM; GI50 (ACHN): 1.71 µM; TGI (ACHN): 3.48 µM; CC50 (ACHN; [1]): 7.05 µM; GI50 (K562): 1.57 µM; TGI (K562): 8.42 µM; CC50 (K562; [1]): > 100 µM; GI50 (LOX IMVI): 1.18 µM; TGI (LOX IMVI): 2.54 µM; CC50 (LOX IMVI; [1]): 5.46 µM; GI50 (KM12): 1.83 µM; TGI (KM12): 3.69 µM; CC50 (KM12; [1]): 7.42 µM; GI50 (SF-268): 2.35 µM; TGI (SF-268): 6.11 µM; CC50 (SF-268; [1]): 32.9 µM; GI50 (A549): 4.75 µM; TGI (A549): 15.4 µM; CC50 (A549; [1]): 42.2 µM; GI50 (786-0): 1.96 µM; LC50 (concentration giving net 50% loss of initial cells) (786-0): 6.82 µM; TGI (786-0): 3.66 µM; GI50 (COLO 205): 1.97 µM; TGI (COLO 205): 4.34 µM; CC50 (COLO 205; [1]): 9.55 µM; GI50 (IGROV-1): 2.36 µM; TGI (IGROV-1): 6.51 µM; CC50 (IGROV-1; [1]): 76.2 µM; GI50 (HCC 2998): 2.14 µM; TGI (HCC 2998): 4.05 µM; CC50 (HCC 2998; [1]): 7.64 µM; GI50 (SK-MEL-2): 2.04 µM; TGI (SK-MEL-2): 4.4 µM; CC50 (SK-MEL-2; [1]): 9.49 µM; GI50 (CCRF-CEM): 0.47 µM; TGI (CCRF-CEM): 2.71 µM; CC50 (CCRF-CEM; [1]): > 100 µM; GI50 (SN12C): 1.73 µM; TGI (SN12C): 4.52 µM; CC50 (SN12C; [1]): 20.7 µM; GI50 (HCT-116): 1.12 µM; TGI (HCT-116): 2.39 µM; CC50 (HCT-116; [1]): 5.1 µM; GI50 (SK-MEL-28): 2.02 µM; LC50 (50% net cell kill) (SK-MEL-28): 9.2 µM; TGI (SK-MEL-28): 4.31 µM
